From ChEMBL document CHEMBL4513216, “Probing the Open Global Health Chemical Diversity Library for Multistage-Active Starting Points for Next-Generation Antimalarials” (ACS Infect Dis, 2020)

Experiment: Toxicity liver stage against HepG2, at 10uM
Type: cell-based
Design: test concentration 10 uM, cell line HepG2-A16-CD81EGFP
Details: human, HepG2-A16-CD81EGFP cells; read-out: INHIBITION
Procedure, shortened: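 Uninfected HepG2-A16-CD81EGFP cells, 3 × 10^3 per well, 1536-well, plated on prespotted compound at 10 μM final, parasite-free screening media added to match infected plates; puromycin 10 μM positive, DMSO 0.5% negative; run in parallel with 48 h PbLuc assay at 37 °C, 5% CO2; viability by CellTiter-Glo luminescence, normalized to controls.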

SMILES | cytotoxicity at 10 µM
Cc1ccc(C(=O)NC2CCN(C)CC2)cc1N(C)S(C)(=O)=O | -0.853%
CC(CN1CCOCC1)NC(=O)NCc1ccc(Cl)s1 (stereo not given) | 1.23%
CCN1CC2(CCCCN2C(=O)c2ccsc2)CC1=O (stereo not given) | 5.97%
Cc1noc(C)c1CC(=O)N1CCCN(C)c2ccc(Cl)cc21 | 9.71%
COC(=O)c1cccc(CNC(=O)c2cc(C(C)C)n(C)n2)c1 | -3.26%
O=C(Cn1cc(-c2ccccc2)cn1)N1CCNC1=O | 6.74%
O=C(c1ccsc1)N1CCN(CC(O)c2cccc(F)c2)CC1 (stereo not given) | -46.7%
Cc1ccc(CN2CCc3onc(COc4cccnc4)c3C2)s1 | 5.98%
Nc1cc2c(nn1)CCN(C(=O)CCCC1CCCCC1)C2 | -0.0113%
COc1ccc(-n2cnnc2SCC(=O)NC(C)C)cn1 | 14%
O=C(C1CCCC1)N1CCC(Nc2ccncn2)CC1 | -57.7%
Cc1cccc(-c2noc(CNC(C)Cn3cc(C)cn3)n2)c1 (stereo not given) | -2.87%
Cc1cnn(CC2CCCCN2C(=O)c2cc(Cl)c[nH]2)c1 (stereo not given) | -5.4%
Cc1noc(C)c1-c1ccc(C2CCCN2C(=O)c2cccnn2)nc1 (stereo not given) | -18.9%
O=C1CN(Cc2cn(CC3CCCN(C4CCSCC4)C3)nn2)CCN1 (stereo not given) | -49.3%
COc1cccc(S(=O)(=O)CCN2CCCN(C(C)=O)CC2)c1 | -10.4%
CCC[C@H]1CN(c2nc(CO)cs2)C[C@@H]1NC(=O)C1CCC1 | 6.07%
COc1ccc(C(=O)NCCCNc2ncccn2)c(OC)c1 | -7.4%
CN(Cc1nc(COc2ccccc2)no1)CC1Cc2ccccc2O1 (stereo not given) | -4.4%
O=C(c1cccn2ccnc12)N1CCCN(c2cccnn2)CC1 | 1.68%
Cc1cnn(C2CCCN(C(=O)Cc3n[nH]c4ccccc34)C2)c1 (stereo not given) | -6.8%
CC(C)(C)c1ncc(CNCC2CCCn3ccnc32)s1 (stereo not given) | -6.76%

SMILES | cytotoxicity at 10 µM
NC(=O)C1CCCN(c2ncnc3c2Cc2ccccc2OC3)C1 (stereo not given) | -5.64%
CC(C)CNC(=O)c1ccc2nnc(C3CCN(S(C)(=O)=O)C3)n2c1 (stereo not given) | 5.09%
COc1ccc(-c2ccc(C(=O)N3CCOCC3CC(N)=O)o2)cc1 (stereo not given) | 3.16%
CCc1[nH]ncc1C(=O)N1CCOC(c2nc(C)n[nH]2)C1 (stereo not given) | -8.69%
CC(=O)N1CCn2c(-c3ccccc3)cnc2C12CCNCC2 | 7.43%
Cc1cc(N2CCN(C(=O)[C@@H]3C[C@H]4C=C[C@@H]3C4)CC2)nc2ccccc12 | -5.71%
CCCc1nnc(N2CCC3(CC2)CC(=O)NC(=O)C3)o1 | 3.06%
CCCN1CCCn2nc(CNS(=O)(=O)c3cnn(CC)c3)cc2C1 | -7.23%
Cc1nn(C(C)(C)C)c(=O)n1CC(=O)NCC(F)(F)F | -1.32%
O=C(O)CC(CC(=O)NCCc1ccsc1)c1cccs1 (stereo not given) | -10.9%
CC(NC(=O)C1CCCC1)c1nc(-c2ccccc2)c[nH]1 (stereo not given) | 6%
CN(CC(=O)N1CC(C)(C)[C@](O)(C2CC2)C1)Cc1cccnc1 | -52%
CNc1ncc(CN(C)C(=O)c2ccc(C3CCCO3)s2)cn1 (stereo not given) | 10.2%
CC(Cc1cccc(Cl)c1)NC(=O)Nc1cnn(CC(N)=O)c1 (stereo not given) | -15%
NC(=O)c1ccc(CN2CCC(N3CCCCC3)CC2)cc1 | -7.55%
CC(=O)N1CCC(c2cnc(-c3c(C)n[nH]c3C)cn2)CC1 | -17.1%
COCCCNC(=O)c1cc(-c2cnc(N3CCOCC3)nc2)cn1C | -69.8%
COc1cc(N2C[C@@H](C)[C@](O)(C3CC3)C2)nc(N)n1 | 0.929%
COc1ccc(C2CCCN2C(=O)c2ccc(=O)n(C)c2)cc1OC (stereo not given) | 11.3%
COc1cc(-c2n[nH]c(CO)n2)cc(OC)c1OC | -4.91%
Cc1ccc(OCC(=O)Nc2ncccc2OC(F)F)cc1 | 6.42%
CC(O)CN1CCC(CN(C)Cc2cccc(C#N)c2)CC1 (stereo not given) | -1.3%

SMILES | cytotoxicity at 10 µM
COCC(=O)N1CCCC1c1ccc(C(=O)NCCN2CCCCC2)s1 (stereo not given) | 4.26%
CC(=O)c1cccc(NS(=O)(=O)c2cc(C)c(C(=O)O)s2)c1 | 0.178%
Cc1ccc(N(CC(=O)N2CCCCC2)C(=O)C2CCCO2)cc1 (stereo not given) | 13.9%
CN(C)c1ccc(NC(=O)NCc2ccc(Cl)s2)cn1 | 6.43%
CSCC[C@H](N)c1nnc(SCC(=O)Nc2ccc(Br)cc2)o1 | -2.15%
CN(C(=O)Cc1cccs1)C1CCN(c2ccccn2)CC1 | -3.54%
O=C(Nc1ccccc1)C1CN(Cc2ccco2)CC12CCOCC2 (stereo not given) | -3.2%
CC(=O)NCC(=O)N1CCC2(CC1)NC(=O)CC2c1cccnc1 (stereo not given) | -72.5%
CC(C)NC(=O)N1C[C@@H]2C[C@H](C(=O)NCc3ccccc3)[C@H](C1)O2 | -0.594%
CCNc1cc2c(nn1)CCN(C(=O)c1cccc(CSC)c1)C2 | -12.7%
COCCNC(=O)Cn1cc(OCc2ccccc2F)c(=O)cc1CO | -173%
COc1ccccc1C1(CNC(=O)NCc2noc(C)n2)CC1 | -0.343%
Cc1ncc(C)c(N2CCCC(CO)(Cc3cccc(Cl)c3)C2)n1 (stereo not given) | 59.4%
Cc1cnc(N2CCc3ncnc(N4CCN(C)CC4)c3CC2)nc1 | -1.73%
COc1ccc(CNC(=O)CCc2c(C)noc2C)cc1F | -6.87%
CC(C)CN1CCC2(CC1)CN(C(=O)C(C)C)C2 | -2.16%
O=C(c1cnnn1-c1ccccc1)N1CCCC(c2ccn[nH]2)C1 (stereo not given) | -2.75%
Cc1cc(C(F)(F)F)nc(CNC(=O)CCn2cccn2)n1 | 1.7%
CCC(=O)Nc1ccccc1Sc1nc(Br)nn1C | 3.28%
O=C(C1CCCO1)N1CCC(Cn2cc(C3CCCC3)nn2)CC1 (stereo not given) | 5.61%
O=C(NC1CC1)C1CN(c2nc3ccccc3s2)CCN1 (stereo not given) | -49.4%
CC(C)(C)n1cc(C(=O)N2CCN(Cc3ccncc3)CC2)cn1 | -12.8%

SMILES | cytotoxicity at 10 µM
CC(Oc1ccc2c(c1)OCO2)C(=O)N1CCC(N2CCCC2)CC1 (stereo not given) | -4.63%
c1cncc(-c2nnc([C@H]3CCN(CC4CCCCC4)C3)o2)c1 | -6.72%
O=S(=O)(c1ccccc1)N1C[C@@H]2CCCCN(Cc3cccs3)[C@@H]2C1 | 1.56%
CC(C)c1cc(NC(=O)CN2CCCC2Cn2cncn2)on1 (stereo not given) | -4.05%
COC(=O)c1cc(OCC2CCC2)cc(C(=O)N[C@@H]2CNCC[C@H]2O)c1 | -12%
O=C(NCCO)c1ccn(-c2ccc3ccccn23)n1 | -8.21%
Cc1ccccc1-n1cc(CN(C)C(=O)CC2C(=O)NCCN2C)cn1 (stereo not given) | 6.89%
CC[C@H]1CN(S(=O)(=O)c2ccccc2)CC[C@H]1CC(=O)O | 1.7%
CNC(=O)CCc1cc(C2CCN(c3cnccn3)CC2)nc(C)n1 | -4.65%
O=C(c1ccsc1)N1CCCC(c2cc(C(F)(F)F)[nH]n2)C1 (stereo not given) | -4.22%
O=C(c1ccno1)N1CCO[C@@H]2CC(COCc3ccccn3)C[C@H]21 (stereo not given in full) | -103%
Cc1nonc1-c1nc(C(C)C)nn1-c1ccc2c(c1)OCO2 | -6.9%
CCc1nnc(C(C)N2CCc3cncnc3C2)o1 (stereo not given) | 7.49%
O=C1OCCN1CCNc1ncc2c(n1)CCN2c1ccccc1 | -4.95%
CCCC(=O)NC1CCCN(Cc2cccs2)C1 (stereo not given) | -3.25%
Cc1cc(F)ccc1S(=O)(=O)N(C)CC(N)=O | 1.38%
CN(Cc1ccco1)C[C@H]1OC[C@@H]2CCN(Cc3ccncc3)C[C@@H]21 | -1.62%
C1Cc2nc(CCNc3nc(C4CC4)nc4c3CCNCC4)sc2C1 | -10.4%
Cn1nccc1CNS(=O)(=O)c1cc(F)ccc1Br | 11.8%
Cc1cc(C(=O)N2CCS(=O)(=O)CC2)c(C)o1 | -16.8%
Cc1occc(=O)c1OCc1noc(C(=O)NCC(C)C)n1 | 6.43%
CN(C)C(=O)CO[C@H]1CN(Cc2nccs2)[C@@H]2COC[C@H]12 | 5.08%

SMILES | cytotoxicity at 10 µM
c1cnnc(NCC2CN(Cc3cccc4c3OCCO4)CCO2)c1 (stereo not given) | -9.93%
O=C(NCCc1nnc2n1CCC2)NCC1(c2ccccc2)CC1 | -7.35%
Fc1ccc(C2CN(c3ncnc4nc[nH]c34)CCO2)cc1 (stereo not given) | 13.1%
COc1cccc(S(=O)(=O)Cc2cc(C)on2)c1 | 4.03%
CN1CC(=O)N(c2ccccc2)CC12CCN(Cc1nccn1C)C2 (stereo not given) | -1.17%
COC1[C@@H]2CC[C@H]1CN(c1nc(C)nc3ccsc13)C2 (stereo not given in full) | 18%
COc1cccc(C(=O)NC(CC(=O)O)c2cccs2)c1OC (stereo not given) | -8.66%
Cc1ccc(-n2ncc(C(=O)N(C)C3CCN(C)CC3)c2N)cc1C | -8.56%
Cc1ccncc1NC(=O)C1CSc2ncc(C)c(=O)n2C1 (stereo not given) | -6.53%
CNC(=O)[C@H]1C[C@@H]2CN(S(=O)(=O)c3ccccc3)C[C@@H]2N1C(C)=O | -10.4%
CC=C(C)C(=O)NS(=O)(=O)c1ccc(C(F)(F)F)cn1 | 3.95%
CCn1cnc(NC(=O)N2CCCC(c3ccccc3)CC2)n1 (stereo not given) | 2.7%
CC1Oc2ccc(S(=O)(=O)NCCCn3ccnc3)cc2NC1=O (stereo not given) | 7.88%
CN(C)CCN1CCN(Cc2nccs2)Cc2cccnc21 | -1.08%
Cc1cnn(C2CCCN(C(=O)C3=NN(C)C(=O)CC3)C2)c1 (stereo not given) | -3.71%
Cc1nn(C(C)C)c(C)c1CN1CCC(c2cc(C(C)C)n[nH]2)CC1 | 1.34%
Cc1ccc(CN2CCC3(C2)C(=O)N(CC2CC2)c2ccccc23)s1 (stereo not given) | 13.4%
COc1ccccc1OC1(C(=O)O)CCN(c2nccnc2OC)CC1 | -6.25%
Cn1ccnc1CN1C[C@@H]2[C@@H](C1)OCC(=O)N2CC1CCCC1 | -4.48%
Cc1cc(CNC2(c3ccc(Cl)cc3)CC2)no1 | 1.5%
CCCSCC(=O)N1C[C@@H](NC(C)=O)[C@H](c2ccc(OC)cc2)C1 | 7.41%
Cc1nc(C)n(CC2CCCN2Cc2nc3ccccc3n2C)n1 (stereo not given) | -2.21%
